# Values joined by “and” are separate entries in the source; they are usually repeats but may differ in a detail not shown here. Equal values may be shown once. Active and inactive are the calls of the source.
# How the values were obtained:
# Rattus norvegicus [1] = species: Rattus norvegicus; experiment: Complete remission of DMBA-induced hormone-dependent mammary carcinoma tumors in rats at 36 mg; type: functional
# Outline: (§1)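 Female SD rats bearing DMBA-induced, hormone-dependent mammary adenocarcinoma, with at least one tumor >140 mm², were grouped in tens. Dosing was sc per kg body weight: a single dose daily Monday–Thursday and a double dose Friday. Ovariectomy served as the comparison arm. Complete remission was defined as a tumor no longer palpable. Body weight and tumor area changes were also recorded.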
# Rattus norvegicus [2] = species: Rattus norvegicus; experiment: Complete remission of DMBA-induced hormone-dependent mammary carcinoma tumors in rats at 72 mg; type: functional; outline: as §1
# Rattus norvegicus [3] = species: Rattus norvegicus; experiment: Final number of DMBA-induced hormone-dependent mammary carcinoma tumors in rats at 36 mg; type: functional
# Outline: (§2)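 Sprague-Dawley rats carrying DMBA-induced, hormone-dependent mammary adenocarcinoma, at least one tumor >140 mm², were placed in groups of ten. Compounds were given sc, with doses in mg/kg: a single daily dose Monday to Thursday and a double dose on Friday. Ovariectomy served as a comparator group. New tumors arising during the test were counted.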
# Rattus norvegicus [4] = species: Rattus norvegicus; experiment: Partial remission of DMBA-induced hormone-dependent mammary carcinoma tumors in rats at 18 mg; type: functional
# Outline: (§3)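 DMBA-induced, hormone-dependent mammary adenocarcinoma in SD rats. Rats bearing at least one tumor >140 mm² were placed in groups of ten. Compound was given sc as a single dose (mg/kg) daily Monday–Thursday and a double dose on Friday. Tumors were counted at the start and as new tumors; responses were scored as complete remission (not palpable), partial remission (≥50% reduction), no change or progression. Tumor area and body weight were recorded as % change.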
# Rattus norvegicus [5] = species: Rattus norvegicus; experiment: Partial remission of DMBA-induced hormone-dependent mammary carcinoma tumors in rats at 72 mg; type: functional; outline: as §3
# Rattus norvegicus [6] = species: Rattus norvegicus; experiment: Percent change in body weight DMBA-induced hormone-dependent mammary carcinoma tumors in rats at 18 mg for 7 days; type: functional; outline: as §3
# Rattus norvegicus [7] = species: Rattus norvegicus; experiment: Percent change in body weight DMBA-induced hormone-dependent mammary carcinoma tumors in rats at 72 mg for 7 days; type: functional
# Rattus norvegicus [8] = species: Rattus norvegicus; experiment: Percent change in DMBA-induced hormone-dependent mammary carcinoma tumor area at 36 mg after 28 days; type: functional; outline: as §3
# Rattus norvegicus [9] = species: Rattus norvegicus; experiment: Percent change in DMBA-induced hormone-dependent mammary carcinoma tumor area at 18 mg after 28 days; type: functional; outline: as §3
# Rattus norvegicus [10] = species: Rattus norvegicus; experiment: Partial remission of DMBA-induced hormone-dependent mammary carcinoma tumors in rats at 36 mg; type: functional; outline: as §3
# Rattus norvegicus [11] = species: Rattus norvegicus; experiment: Percent unchanged tumor size of DMBA-induced hormone-dependent mammary carcinoma tumors in rats at 36 mg; type: functional
# Rattus norvegicus [12] = species: Rattus norvegicus; experiment: Percent unchanged tumor size of DMBA-induced hormone-dependent mammary carcinoma tumors in rats at 72 mg; type: functional
# Rattus norvegicus [13] = species: Rattus norvegicus; experiment: Percent unchanged tumor size of DMBA-induced hormone-dependent mammary carcinoma tumors in rats at 18 mg; type: functional
# Rattus norvegicus [14] = species: Rattus norvegicus; experiment: Progression of DMBA-induced hormone-dependent mammary carcinoma tumors in rats at 72 mg; type: functional; outline: as §3
# Rattus norvegicus [15] = species: Rattus norvegicus; experiment: Progression of DMBA-induced hormone-dependent mammary carcinoma tumors in rats at 18 mg; type: functional
# Rattus norvegicus [16] = species: Rattus norvegicus; experiment: Complete remission of DMBA-induced hormone-dependent mammary carcinoma tumors in rats at 18 mg; type: functional; outline: as §1
# Rattus norvegicus [17] = species: Rattus norvegicus; experiment: Initial tumor number of DMBA-induced hormone-dependent mammary carcinoma in rats at 36 mg; type: functional; outline: as §3
# Rattus norvegicus [18] = species: Rattus norvegicus; experiment: Initial tumor number of DMBA-induced hormone-dependent mammary carcinoma in rats at 72 mg; type: functional; outline: as §3
# MCF7 [19] = experiment: Inhibition of estrogen receptor positive MCF-7 cell proliferation as percent treated/control cell number after 10 days at 10e-6 M; type: functional, Homo sapiens
# Outline: (§4)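 MCF-7 cells were grown in McCoy's 5a medium with fetal bovine serum stripped by DCC (0.5 h, 45 °C). Compounds were dissolved in ethanol (final ≤0.5%) and diluted in complete medium. Cells were seeded at 5×10^4 cells/plate. On day 10, three replicate plates per group were counted by Coulter counter, three counts per plate. Percent T/C = test/control. In a retest, compounds were given at 10^-7 M with 17β-estradiol at 10^-7 or 10^-8 M.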
# MCF7 [20] = experiment: Inhibition of estrogen receptor positive MCF-7 cell proliferation as percent treated/control cell number after 10 days at 10e-7 M; type: functional, Homo sapiens; outline: as §4
# MCF7 [21] = experiment: Inhibition of estrogen receptor positive MCF-7 cell proliferation as percent treated/control cell number after 10 days at 10e-7 M with 10e-7 M 17-beta-estradiol; type: functional, Homo sapiens; outline: as §4
# MCF7 [22] = experiment: Inhibition of estrogen receptor positive MCF-7 cell proliferation as percent treated/control cell number after 10 days at 10e-8 M; type: functional, Homo sapiens; outline: as §4
# MCF7 [23] = experiment: Inhibition of estrogen receptor positive MCF-7 cell proliferation as cell number after 10 days at 10e-8 M; type: functional, Homo sapiens; outline: as §4
# MCF7 [24] = experiment: Inhibition of estrogen receptor positive MCF-7 cell proliferation as cell number after 10 days at 10e-9 M; type: functional, Homo sapiens; outline: as §4
# MCF7 [25] = experiment: Inhibition of estrogen receptor positive MCF-7 cell proliferation as percent treated/control cell number after 10 days at 10e-9 M; type: functional, Homo sapiens; outline: as §4
# MCF7 [26] = experiment: Inhibition of estrogen receptor positive MCF-7 cell proliferation as cell number after 10 days at 10e-6 M; type: functional, Homo sapiens; outline: as §4
# MCF7 [27] = experiment: Inhibition of estrogen receptor positive MCF-7 cell proliferation as cell number after 10 days at 10e-7 M and 10e-8 M 17-beta-estradiol; type: functional, Homo sapiens; outline: as §4
# MCF7 [28] = experiment: Inhibition of estrogen receptor positive MCF-7 cell proliferation as cell number after 10 days at 10e-7 M and 10e-7 M 17-beta-estradiol; type: functional, Homo sapiens; outline: as §4
# MCF7 [29] = experiment: (§5) Inhibition of estrogen receptor positive MCF-7 cell proliferation as cell number after 10 days at 10e-7 M; type: functional, Homo sapiens; outline: as §4
# MCF7 [30] = experiment: as §5; type: functional, Homo sapiens; outline: as §4; remark: listed apart in the source
# Rattus norvegicus [31] = species: Rattus norvegicus; experiment: Initial tumor number of DMBA-induced hormone-dependent mammary carcinoma in rats at 18 mg; type: functional; outline: as §3
# Rattus norvegicus [32] = species: Rattus norvegicus; experiment: Percent change in DMBA-induced hormone-dependent mammary carcinoma tumor area at 72 mg after 28 days; type: functional; outline: as §3
# [33] = biological target: T1, Estrogen receptor (Mus musculus) (UniProt O08537+P19785); experiment: Antiestrogenic activity in uterotrophic test in mice at 0.1 ug (experiment 1); type: functional
# Outline: (§6)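 Immature female NMRI mice, 20 days old (14.5 ± 1.2 g), randomly grouped 10 per group. Each received a daily sc injection for 3 days of 0.1 mL olive oil solution containing test compound, together with estrone to stimulate uterine growth. Uteri were removed 24 h after the last injection and weighed. Results are reported as % inhibition of the estrone-stimulated uterine weight gain, mean ± SD.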
# [34] = biological target: T1, Estrogen receptor (Mus musculus); experiment: Antiestrogenic activity in uterotrophic test in mice at 5 ug (experiment 2); type: functional; outline: as §6
# [35] = biological target: T1, Estrogen receptor (Mus musculus); experiment: Antiestrogenic activity in uterotrophic test in mice at 500 ug (experiment 3); type: functional; outline: as §6
# [36] = biological target: T1, Estrogen receptor (Mus musculus); experiment: Antiestrogenic activity in uterotrophic test in mice at 0 ug (experiment 2); type: functional; outline: as §6
# [37] = biological target: T1, Estrogen receptor (Mus musculus); experiment: Antiestrogenic activity in uterotrophic test in mice at 0 ug (experiment 3); type: functional; outline: as §6
# [38] = biological target: T1, Estrogen receptor (Mus musculus); experiment: Antiestrogenic activity in uterotrophic test in mice at 50 ug (experiment 3); type: functional; outline: as §6
# MCF7 [39] = experiment: Inhibition of estrogen receptor positive MCF-7 cell proliferation as percent treated/control cell number after 10 days at 10e-7 M with 10e-8 M 17-beta-estradiol; type: functional, Homo sapiens; outline: as §4
# [40] = biological target: T1, Estrogen receptor (Mus musculus); experiment: Estrogenic activity in uterotrophic test in mice; No effect; type: functional
# Outline: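 Immature (20-day-old) female NMRI mice, 14.5 ± 1.2 g, randomized into groups of 10. Given the test compound sc daily for 3 days in 0.1 mL olive oil. Uteri removed 24 h after the last injection; uterine weight taken as the read-out, means ± SD. Dose in μg.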
# [41] = biological target: T1, Estrogen receptor (Mus musculus); experiment: Inhibitory activity in mouse uterine weight test at 5 ug (experiment 2); type: functional
# Outline: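 Antiuterotrophic (Dorfman) assay in immature 20-day-old female NMRI mice, groups of 10. Uterine growth was stimulated with estrone (0.1 μg) and the test compound was given alongside it, sc daily for 3 days in 0.1 mL olive oil. Uteri were taken 24 h after the last dose. Uterine weight is reported as means ± SD and inhibition as % of the estrone-stimulated response.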
# [42] = biological target: T1, Estrogen receptor (Mus musculus); experiment: Inhibitory activity in mouse uterine weight test at 50 ug (experiment 3); type: functional
# Outline: (§7)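 Immature female NMRI mice, 20 days old (14.5 ± 1.2 g), in random groups of 10. They received sc injections daily for 3 days of 0.1 mL olive oil containing test compound, with estrone 0.1 μg given to stimulate uterine growth. Uteri were removed 24 h after the last injection and weighed (mean ± SD). Result is percent inhibition of the estrone-stimulated uterine weight gain.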
# [43] = biological target: T1, Estrogen receptor (Mus musculus); experiment: Inhibitory activity in mouse uterine weight test at 500 ug (experiment 3); type: functional; outline: as §7
# Rattus norvegicus [44] = species: Rattus norvegicus; experiment: Final number of DMBA-induced hormone-dependent mammary carcinoma tumors in rats at 18 mg; type: functional; outline: as §2
# Rattus norvegicus [45] = species: Rattus norvegicus; experiment: Final number of DMBA-induced hormone-dependent mammary carcinoma tumors in rats at 72 mg; type: functional; outline: as §2
# Rattus norvegicus [46] = species: Rattus norvegicus; experiment: Percent change in body weight DMBA-induced hormone-dependent mammary carcinoma tumors in rats at 36 mg for 7 days; type: functional
# [47] = system: Estrogen receptor (Bos taurus); experiment: Displacement of [3H]estradiol from calf estrogen receptor
# T1 sequence (O08537 whole entry, looked up): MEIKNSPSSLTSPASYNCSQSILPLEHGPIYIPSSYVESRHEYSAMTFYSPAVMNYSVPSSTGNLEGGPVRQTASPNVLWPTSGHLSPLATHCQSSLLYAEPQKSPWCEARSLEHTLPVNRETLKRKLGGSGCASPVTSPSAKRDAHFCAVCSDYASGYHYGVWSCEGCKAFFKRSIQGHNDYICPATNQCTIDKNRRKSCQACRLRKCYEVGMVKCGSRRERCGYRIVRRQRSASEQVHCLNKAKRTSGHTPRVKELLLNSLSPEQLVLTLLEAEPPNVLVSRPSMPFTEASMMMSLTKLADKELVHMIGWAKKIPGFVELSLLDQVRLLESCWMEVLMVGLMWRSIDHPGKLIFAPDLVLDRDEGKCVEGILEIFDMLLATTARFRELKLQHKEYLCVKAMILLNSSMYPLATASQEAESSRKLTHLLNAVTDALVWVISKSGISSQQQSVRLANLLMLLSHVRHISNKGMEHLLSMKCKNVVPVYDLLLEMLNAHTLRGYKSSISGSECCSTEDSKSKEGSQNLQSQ
# T1 sequence (P19785 whole entry, looked up): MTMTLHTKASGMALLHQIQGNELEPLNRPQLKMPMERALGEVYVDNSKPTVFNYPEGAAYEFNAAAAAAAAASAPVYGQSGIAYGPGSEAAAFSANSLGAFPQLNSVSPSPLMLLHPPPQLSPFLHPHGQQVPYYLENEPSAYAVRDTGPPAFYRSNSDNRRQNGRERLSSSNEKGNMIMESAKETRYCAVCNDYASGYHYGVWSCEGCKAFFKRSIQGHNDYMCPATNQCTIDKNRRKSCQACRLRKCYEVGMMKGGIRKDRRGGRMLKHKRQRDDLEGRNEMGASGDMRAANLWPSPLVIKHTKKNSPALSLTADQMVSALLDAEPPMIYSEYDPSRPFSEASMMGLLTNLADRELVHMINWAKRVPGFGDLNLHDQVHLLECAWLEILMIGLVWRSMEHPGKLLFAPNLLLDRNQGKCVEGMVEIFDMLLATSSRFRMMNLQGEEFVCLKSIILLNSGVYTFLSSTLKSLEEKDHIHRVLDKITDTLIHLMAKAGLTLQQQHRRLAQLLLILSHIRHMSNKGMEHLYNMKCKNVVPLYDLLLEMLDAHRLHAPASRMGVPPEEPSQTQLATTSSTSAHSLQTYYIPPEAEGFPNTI
smiles,measurement,setting,value
CC(c1cccc(O)c1)C(C)c1cccc(O)c1 (configuration not stated),Tumors,Rattus norvegicus [1],29%
same,Tumors,Rattus norvegicus [2],34%
same,No. of tumors,Rattus norvegicus [3],12
same,Tumors,Rattus norvegicus [4],11%
same,Tumors,Rattus norvegicus [5],25%
same,Change,Rattus norvegicus [6],2.4%
same,Change,Rattus norvegicus [7],0.9%
same,Change,Rattus norvegicus [8],105%
same,Change,Rattus norvegicus [9],188%
same,Tumors,Rattus norvegicus [10],9%
same,Tumors,Rattus norvegicus [11],38%
same,Tumors,Rattus norvegicus [12],16%
same,Tumors,Rattus norvegicus [13],24%
same,Tumors,Rattus norvegicus [14],25%
same,Tumors,Rattus norvegicus [15],51%
same,Tumors,Rattus norvegicus [16],14%
same,No. of tumors,Rattus norvegicus [17],22
same,No. of tumors,Rattus norvegicus [18],26
same,T/C,MCF7 [19],71%
same,T/C,MCF7 [20],92% and 77%
same,T/C,MCF7 [21],107%
same,T/C,MCF7 [22],82%
same,Cell number,MCF7 [23],35900
same,Cell number,MCF7 [24],39800
same,T/C,MCF7 [25],91%
same,Cell number,MCF7 [26],32200
same,Cell number,MCF7 [27],8000
same,Cell number,MCF7 [28],7100
same,Cell number,MCF7 [29],6100
same,Cell number,MCF7 [30],33600
same,No. of tumors,Rattus norvegicus [31],21
same,Change,Rattus norvegicus [32],6%
same,Effect,[33],38.5
same,Effect,[34],36.5
same,Effect,[35],29
same,Effect,[36],10.5
same,Effect,[37],9.9
same,Effect,[38],34.3
same,T/C,MCF7 [39],121%
same,Effect,[40],inactive
same,inhibition,[41],7%
same,inhibition,[42],12%
same,inhibition,[43],31%
same,No. of tumors,Rattus norvegicus [44],16
same,No. of tumors,Rattus norvegicus [45],22
same,Change,Rattus norvegicus [46],1.6%
same,Ka,[47],1.1e+07 M⁻¹

# Source: ChEMBL document CHEMBL1121898, “Potential antiestrogens. Synthesis and evaluation of mammary tumor inhibiting activity of 1,2-dialkyl-1,2-bis(3'-hydroxyphenyl)ethanes” (1981)
